Source: PubChem (Broad Institute)
S100A4 inh HTS – inhibitors of human S100A4 binding to myosin IIA peptide; 360,000 tested, 0.14% active; P26447; AID 652163; S100A4/TAMRA-MyoIIA peptide fluorescence polarization; inhibition, % at 10.7 µM;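 active means mean inhibition of at least 70% across replicates, with every replicate also reaching that level; inconclusive means mean inhibition reaches 70% but some replicates fall short; inactive means mean inhibition below 70%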
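Assay system: human S100A4 monomer with TAMRA-labelled myosin IIA peptide / Buffer or medium: Calcium-containing HEPES buffer, pH 7.2 / Reagent: TAMRA-labelled myosin IIA heavy-chain peptide probe, 5 nM / Compound: one dose per compound / Timing: polarization read 5 min after assay mix addition, stable 5–60 min / Benchmarks: neutral control DMSO, positive control TFP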
RAD54 inh – blocks human RAD54 Holliday junction branch migration; FAM/BHQ fluorescence; 360,000 tested, 0.14% active; inhibition, % at 10.4 µM; Q92698;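 active means mean normalized replicate activity at least 40 and at least half of replicates scoring 40 or more; inconclusive means only one of the two criteria met; inactive means mean below 40 and under half of replicates reaching 40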;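 further: 0% = median of neutral control wells and 100% = median of positive control wells; inhibitors cause a drop in the FAM fluorescence signal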
RAD52 anneal inh – RAD52 (human) annealing inhibition. P43351. recombinant RAD52 DNA annealing, FRET fluorescence. inhibition, % at 18.7 µM. 360,000 tested, 0.46% active. AID 651710;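 active means every replicate showing at least 50% inhibition; inconclusive means mean inhibition at least 50% but not in every replicate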
Target sequence (P43351 whole entry, looked up): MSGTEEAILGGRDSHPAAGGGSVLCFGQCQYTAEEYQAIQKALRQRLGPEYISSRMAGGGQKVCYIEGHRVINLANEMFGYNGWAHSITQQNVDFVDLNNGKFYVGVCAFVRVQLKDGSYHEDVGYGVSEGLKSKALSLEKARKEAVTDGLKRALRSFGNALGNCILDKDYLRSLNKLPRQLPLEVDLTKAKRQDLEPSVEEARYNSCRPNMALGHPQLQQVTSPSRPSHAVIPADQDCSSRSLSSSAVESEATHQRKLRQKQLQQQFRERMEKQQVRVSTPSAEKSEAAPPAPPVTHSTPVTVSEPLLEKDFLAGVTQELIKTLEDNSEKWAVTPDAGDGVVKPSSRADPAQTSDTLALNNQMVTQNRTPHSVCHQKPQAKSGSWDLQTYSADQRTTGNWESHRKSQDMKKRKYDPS
INS-1E GSIS act – GLuc luminescence reporter in INS-1E cells, primary screen for activators of glucose-dependent secretion of insulin; 370,000 tested, 0.61% active; INS-1E GLuc reporter insulin secretion, 2-3 h; activation, % at 16.6 µM;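 active means lowest replicate activation of at least 40%, so every replicate reaches that level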;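 further: 0% = median of neutral control wells and 100% = median of IBMX positive control wells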
AF4-AF9 inh – blocks AF4 peptide binding to human AF9; AID 651704; 350,000 tested, 0.47% active; inhibition, % at 10 µM; AlphaScreen, biotin-AF4 peptide binding to FLAG-AF9;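 active means every replicate reaching a set inhibition limit, whatever the replicate mean, cut at about 25% in these data; inconclusive means mean inhibition reaches that limit but some replicates miss it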;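 further: 0% = plate neutral control median and 100% = total signal loss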
* = called active by the depositor; ? = inconclusive; nt = not tested or not shown. An excerpt weighted towards active compounds, which were near 1.3% of everything screened.

SMILES	S100A4 inh HTS	RAD54 inh	RAD52 anneal inh	INS-1E GSIS act	AF4-AF9 inh
CN(C)c1ccc(/C=C2\CCC/C(=C\c3ccccc3)C2=O)cc1	-2	-15	-44	nt	3
CN(C)c1ccc(CN2CCC(C(=O)NC(c3ccc(F)cc3)c3ccc4ccccc4n3)CC2)cc1 (centres undefined)	0	7	5	nt	42*
CCOc1cc2c3c(c1)C(C)=CC(C)(C)N3C(=O)C2=O	-4	12	-13	14	16
COc1ccc(NC(=O)C2C3C=CC4(O3)C2C(=O)N(CCN2CCCCC2)C4C(=O)NC2CCCCC2)cc1 (centres undefined)	4	2	-3	7	-2
COCCNc1nc(SC)nc2sc3c(c12)CCN(C)C3	-10	10	10	9	-1
COC(=O)C1=C(C)N(Cc2cccc(C(F)(F)F)c2)C(=NCc2ccc(C(F)(F)F)cc2)NC1c1ccc(C(F)(F)F)cc1 (centres undefined)	-6	nt	-18	815*	nt
CC=Cc1ccc2n(c1=O)C[C@@H]1[C@@H](CO)[C@H](C(=O)NCCc3cn(C)cn3)[C@H]2N1C(=O)CC (mixture of isomers)	1	-7	12	5	2
COc1ccc(S(=O)(=O)/N=C2/C=CC(=O)C(C)=C2C)cc1	nt	-2	nt	nt	nt
CC(=O)Nc1ccc(NC(=O)c2nc(S(=O)(=O)Cc3ccccc3)ncc2Cl)cc1	-3	-5	6	60*	2
N#Cc1cccc2c1-c1ccccc1/C2=N/NC(N)=O	nt	85*	nt	nt	nt
O=C(Nc1ccccc1)N1C[C@@H]2[C@H](c3ccccc31)[C@@H](CO)N2C(=O)Cc1ccccn1	6	-2	-3	1	0
O=C(Nc1ccc(F)cc1)C1COc2ccccc2O1 (centres undefined)	1	-7	-8	184*	0
C=CCNc1nc(-c2cccs2)c(CC(=O)O)s1	-4	-24	-18	15	0
CCN(Cc1ccccc1)c1cc2c(c3c1ccn3C)C1CCC2C1 (centres undefined)	-8	-3	-4	-14	25*
CCCNC(=O)C[C@@H]1C[C@@H]2c3cc(NS(=O)(=O)c4ccc(F)cc4)ccc3O[C@@H]2[C@H](CO)O1	-1	-12	-10	4	1
Cc1cc(NC(=O)/C=C/c2ccc(Cl)cc2)no1	nt	nt	nt	50*	nt
CN(C)CCCN1c2ccccc2Sc2ccc(C(F)(F)F)cc21	1	18	48	nt	21
C[C@@H]1CCCCO[C@@H](CN(C)Cc2ccc3c(c2)OCO3)[C@@H](C)CN([C@@H](C)CO)C(=O)c2cc(NC(=O)Nc3ccc4c(c3)OCO4)ccc2O1	-10	7	55*	-37	12
CN1CCN(C(=O)c2cccc(-c3cc(O)c4ncccc4c3)c2)CC1	-1	2	20	-8	nt
Cc1ccc2nc(N(CCCN(C)C)C(=O)c3ccc4c(c3)CCCC4)sc2c1	nt	26	nt	4	nt
Cc1ccc2nc(N3CCN(C(=O)CCCC(=O)O)CC3)nc(-c3ccccc3)c2c1	3	0	-2	57*	-5
C[C@H](CO)N1C[C@H](C)[C@H](CN(C)Cc2ccccc2)OCCCC[C@H](C)Oc2ccc(N(C)C)cc2C1=O	6	1	-12	-4	6
C[C@@H]1CN([C@@H](C)CO)S(=O)(=O)c2ccc(-c3ccc(C(=O)N(C)C)cc3)cc2O[C@@H]1CN(C)C(=O)C1CCCCC1	2	-1	-5	-2	30*
Cc1cc(-c2nn(-c3ccccc3F)cc2CN2CCC(O)CC2)c(C)s1	-5	8	-5	4	1
